These results are taken from publication PMC4073670 (Nature, 2011).

Several values for one entry are separate records, joined by “and”; a condition that tells them apart may be missing. Identical values can stand only once. Square brackets hold non-standard residues; d marks the D form. Ends that are not written are not given here.

One experiment has as its system K19 fibers. Nature of the experiment: Nanogold binding to K19 fibers, electron microscopy blind counting. Details: species or system human. Particulars: z-test versus unconjugated nanogold. The gist of the method:
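Cys-Gly3-extended test D-peptide or scrambled control (60 nmol) was conjugated to 6 nmol monomaleimido nanogold (1 h, room temperature) and freed of peptide by 10 kDa cut-off. K19 fibers (100 μM K19, 25 μM heparin, overnight at 37°C, pH 7.4) were sonicated and washed. 10 nM conjugate or control was incubated 1 h with 1.67 μM fibers (by monomer) in 25 mM MOPS pH 7.2, then gold-enhanced for EM. Fiber-bound particles were counted blind as end or side.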

The next experiment deals with ends of K19 fibers. Nature of the experiment: Nanogold localization to fiber ends, electron microscopy blind counting. The note with it: for nanogold at fiber ends, significance vs nanogold alone: z-test versus unconjugated nanogold. Format: binding, human. The gist of the method:
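Cys-GGG-extended D-peptides were coupled to monomaleimido nanogold for 1 h at room temperature, and unbound peptide was removed by 10-kDa filtration. Conjugate (10 nM) was incubated 1 h with sonicated, heparin-free K19 fibers (1.67 μM by monomer) in 25 mM MOPS pH 7.2. Gold was enlarged with Goldenhance before EM. Particles within a 15 nm cutoff were scored as end- or side-bound by a blinded microscopist.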

Experiment [1] relates to tau K19. Kind of experiment: Tau K19 inhibition assay. In kind it is biochemical, human. The note with it: equimolar ratio with K19; 50 μM K19, pH 7.4, 37°C, quiescent. The gist of the method: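 K19 was expressed in E. coli BL21(DE3) with 1 mM IPTG and purified by boiling and cation exchange. Reactions held 50 μM K19 in 250 mM sodium phosphate pH 7.4 with 1 mM DTT, 12.5 μM heparin (6000 MW) and 10 μM ThS. Peptide was added from a 0.5 mM stock. Plates were read every 15 min (ex 440/em 510) at 37°C, quiescent, with 2 s shaking before reads. At least 3 replicates; lag time is the mean threshold-crossing time ± SD.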

The next experiment has as its system VQIVYK. Kind of experiment: VQIVYK inhibition assay. Format: biochemical. Particulars: 25 mM MOPS pH 7.2, 100 μM ThS, room temperature; for VQIVYK fibrillation inhibition, equimolar peptide: equimolar ratio with VQIVYK.
The subject of the next experiment is soluble VQIVYK. Nature of the experiment: 1H NMR binding to soluble VQIVYK. Particulars: even at 70-fold molar excess of soluble VQIVYK, pH 5.0, 283 K.
Another experiment concerns tau K12. Nature of the experiment: Tau K12 inhibition assay, un-seeded. Format: biochemical, human. Particulars: 50 μM K12, pH 7.4, 37°C.
Experiment [2] concerns tau K19. Nature of the experiment: Electron microscopy of K19 fibrillation. Particulars: incubation with peptide; negative stain, 1% uranyl acetate. Format: biochemical, human. The gist of the method: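 Recombinant K19 (E. coli BL21(DE3); boiled lysate, cation exchange) was incubated at 50 μM with peptide. Buffer was 250 mM sodium phosphate pH 7.4 with 1 mM DTT, 12.5 μM heparin and 10 μM ThS, held quiescent at 37°C. Samples were spotted on glow-discharged carbon/formvar copper grids for 3 min, rinsed with water, stained with 1% uranyl acetate for 90 s, and imaged by TEM.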

The test system of a further experiment is amyloid beta(1-42). Nature of the experiment: Amyloid beta fibrillation assay. Format: biochemical. Particulars: 11.5 μM Aβ1-42, 11.5 μM D-TLKIVW, 10 μM ThT, 100 mM Bicine pH 9.1, 37°C, 4 replicates. The gist of the method: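 Aβ1-42 was diluted to 0.2 mg/ml in 50 mM NH4OH and 0.2 μm filtered. Final mix: 11.5 μM Aβ1-42, 10 μM ThT, 23 mM NH4OH, 100 mM Bicine pH 9.1, with or without 11.5 μM test D-peptide. Four replicates were run at 37°C with continuous 960 rpm shaking (1 mm diameter), reading ThT every minute at Ex 444/Em 482.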

For the next experiment, the target named is VQIVYK fibers. Nature of the experiment: 1H NMR binding to VQIVYK fibers.
Another experiment has as its target tau fiber elongation (Homo sapiens, UniProt P10636). Kind of experiment: Tau fibrillation kinetic analysis. Particulars: increasing concentrations of inhibitor peptide. Format: biochemical. In outline: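 Nucleation (k1) and propagation (k2) rates were fitted from the ThS fibrillation traces of the tau construct assays. The fit used the Finke-Watzky 2-step form, with plateau values fixed first and the remaining parameters fitted by non-linear least-squares regression.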

For experiment [3], the system named is tau segment VQIVYK, and the K12 and K19 tau constructs. Kind of experiment: Fibrillation of tau segment VQIVYK and tau constructs K12 and K19. In kind it is biochemical, human. The gist of the method:
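Un-seeded ThS fibrillation with peptides at specified molar ratios. For K12/K19: 50 μM protein, 250 mM phosphate pH 7.4, 1 mM DTT, 12.5 μM heparin, 10 μM ThS, 37°C; K12 shaken at 900 rpm, K19 quiescent; read every 15 min (ex 440/em 510). For VQIVYK: 25 mM MOPS pH 7.2 with PTFE beads, room temperature, read every 2 min. At least 3 replicates; lag time is the mean time to cross a threshold.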

Experiment [4] relates to HIV-1 infection of TZM-bl cells. Kind of experiment: Effect of WW61, GIHKQK and PYKLWN on HIV-1 infection. Format: cell-based. Particulars: 150, 30, 6, 1.2 and 0 μg/ml during preincubation with virus.
Experiment [5] shares this test system. Nature of the experiment: Effect of WW61 on poly-lysine mediated enhancement of HIV-1 infection. In kind it is cell-based. Particulars: poly-lysine/WW61 100, 20, 4, 0.8, 0.16, 0.032, 0.064 and 0 μg/ml during preincubation with virus. The gist of the method:
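The HIV-1 CCR5-tropic molecular clone came from 293T transfection, with p24 by ELISA. Poly-lysine was mixed 1:1 with test compound. 5-fold dilutions (100, 20, 4, 0.8, 0.16, 0.032, […], 0 μg/ml) were preincubated with an equal volume of virus for 5 min at room temperature. Of each, 20 μl went onto 180 μl TZM-bl cells (LTR-lacZ). β-galactosidase in lysates was read 2 days later by luminescence (RLU/s).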

Experiment [6] concerns the target T1, tau VQIVYK segment fibers (Homo sapiens).
T1 chain: VQIVYK
Nature of the experiment: NMR.

Sequence of tau fiber elongation (P10636 186-283 isoform P10636-2 limits assumed): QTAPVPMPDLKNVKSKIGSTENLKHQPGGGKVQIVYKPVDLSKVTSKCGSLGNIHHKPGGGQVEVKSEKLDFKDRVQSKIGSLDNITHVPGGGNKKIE

CGGG-(D)-LKTWIV [nanogold-D-LKTWIV]: the “nanogold bound to fibers, significance vs nanogold alone” value with K19 fibers was “does not differ significantly from nanogold alone”. Also, in the experiment on ends of K19 fibers, the “nanogold at fiber ends, significance vs nanogold alone” value is given as “does not differ significantly from nanogold alone”.
Turning to CGGG-(D)-TLKIVW [nanogold-D-TLKIVW], the “nanogold bound to fibers, significance vs nanogold alone” value in the experiment with K19 fibers is reported as “significantly different from nanogold alone”. Further, in the experiment on ends of K19 fibers (n = 86, 10 nM conjugate, 1.67 μM K19 fibers, pH 7.2, 1 hour), the “number of fiber-bound nanogold particles localizing to fiber ends (xend), n = 86” value stood at 49. Also, in the experiment on ends of K19 fibers, the “nanogold at fiber ends, significance vs nanogold alone” value is “significantly different from nanogold alone”.
With D-LKTWIV, in the experiment on tau K19 [1], the “K19 fibrillation inhibition, equimolar peptide” value (“K19 fibrillation inhibition” for short) is on record as “little inhibitory effect”. Besides, in the experiment with VQIVYK, the “VQIVYK fibrillation inhibition, equimolar peptide” value (from here on “VQIVYK fibrillation inhibition”) is reported as “little inhibitory effect”. For the same molecule, the “change in indole proton chemical shift with soluble VQIVYK” value with soluble VQIVYK is recorded as “Only a slight change in the chemical shifts”.
Turning to D-TIKWVL, the “K19 fibrillation inhibition” value in the experiment with tau K19 [1] was “little inhibitory effect”. For the same molecule, in the experiment with VQIVYK, the “VQIVYK fibrillation inhibition” value was “little inhibitory effect”.
For D-TIWKVL, the “K19 fibrillation inhibition” value in the experiment with tau K19 [1] is “little inhibitory effect”. In addition, the “VQIVYK fibrillation inhibition” value with VQIVYK was “little inhibitory effect”.
Consider D-TLKIVW, for which the “delay of K12 fibrillation, five-fold molar excess” value with tau K12 (five-fold molar excess, some experimental replicates) was “more than two weeks in some experimental replicates”. Also, the “K12 fiber formation delay, sub-equimolar peptide” value in the experiment with tau K12 (sub-equimolar concentration relative to K12) is “delays fiber formation even at sub-equimolar concentration”. For the same molecule, the “VQIVYK fiber formation delay, sub-equimolar peptide” value in the experiment on VQIVYK (sub-equimolar concentration relative to VQIVYK) was “delays fiber formation even at sub-equimolar concentration”. Further, the “K19 fibrillation by electron microscopy” value in the experiment on tau K19 [2] is listed as “prevents K19 fibrillation”. Further, the “block of amyloid beta fibrillation” value in the experiment with amyloid beta(1-42) was “unable to block the fibrillation of amyloid beta”. Also, at VQIVYK fibers (1H NMR, 500 MHz, fibers containing 0 to 1500 μM VQIVYK monomers), the “estimated affinity constant for fibers” value was “low micromolar range”. Besides, the “standard free binding energy (ΔGbinding)” value in the experiment on VQIVYK fibers (from apparent Kd of 2 μM, VQIVYK fibers) is ~ 7.4 kcal/mol and 7.4 kcal/mol. In the experiment with soluble VQIVYK, the “change in indole proton chemical shift with soluble VQIVYK” value was “Only a slight change in the chemical shifts”. Moreover, on tau fiber elongation, the fiber elongation rate result was “fiber elongation rate decreases in the presence of increasing concentrations of inhibitor peptide”. Moreover, the “lag time in un-seeded reactions” value in experiment [3] (un-seeded reactions) is “large increase in lag time”.
On to H-[W-H-K-chAla-W-hydroxyTic]-OH [WW61], for which the “effect on HIV infectivity in the absence of SEVI” value in experiment [4] is on record as “does not affect HIV infectivity”. The “effect on poly-lysine mediated HIV infectivity” value in experiment [5] was “no inhibitory effect on poly-lysine mediated HIV infectivity”.
As to L-TLKIVW, the “effectiveness of diastereomer relative to D-TLKIVW” value in experiment [3] (diastereomer compared with D-TLKIVW, ThS fluorescence) is “less effective than D-TLKIVW”.

B1: D-TLKIVW (peptide)
chain: [dT][dL][dK][dI][dV][dW]
Turning to B1, in experiment [6], the dissociation constant Kd (in general, a measure of binding affinity in units of concentration) is roughly 2000 nM.
